Molecular target: T1, Ribonuclease P protein component (Staphylococcus aureus, UniProt P0A0H5)
T1 sequence (P0A0H5 whole entry): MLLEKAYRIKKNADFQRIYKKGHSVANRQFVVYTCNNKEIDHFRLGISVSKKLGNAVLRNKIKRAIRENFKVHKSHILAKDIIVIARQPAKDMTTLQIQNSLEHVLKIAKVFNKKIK
Experiment: Inhibition of Staphylococcus aureus RnpA-mediated mRNA degradation after 15 to 30 mins by ethidium bromide staining based agarose gel electrophoresis
Method in brief: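 Recombinant S. aureus RnpA protein of ≥97% purity was tested in vitro for inhibition of its mRNA degradation activity, following the procedure previously described.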

CC(C)c1ccc(OCC(=O)NNC(=S)NC(=O)c2ccno2)cc1
IC50: > 500 µM

Source: BindingDB's records for doi:10.1016/j.bmcl.2018.01.022 (Temple University, 2018)
